Experimental data from PubChem BioAssay AID1885 (Broad Institute, 2009).
Among all 300,000 compounds or so, about 4,400 (1.5%) were called active.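 How the source made its calls: active means mean inhibition across valid replicates above about 55% (limit read from the data); inconclusive means mean below that limit but half or more replicates reach it; inactive means mean below it, under half of replicates reach it.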 The full list was thinned out, with actives kept by preference.

test: Trypanosoma cruzi replication blockers in host cells – luminescence, NIH3T3 host cells, primary screen (AID 1885);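 further: signal also drops with host cell toxicity which is not excluded here; 0% = plate median of DMSO wells and 100% = zero luminescence signal; higher percent means less beta-gal luminescence so fewer parasites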; conditions: T. cruzi beta-gal in NIH3T3, luminescence, 90 h; hits give high values; concentration not given here
Summary of the method: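 Test system: β-gal T. cruzi (Tulahuen C4) inside NIH/3T3 cells / Quantity: 5,000 cells/well / Measured by: luminescence from GalScreen with 0.05% NP40, read after 60 min / Medium: DMEM plus 2% FBS / Measure: parasite load inhibition, % / Reagent: Tulahuen C4 trypomastigotes, 5000/well / Schedule: co-culture of at least 90 h after 3 h attachment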

| Structure (SMILES) | inhibition |
| --- | --- |
| Cc1occc1C(=O)NNC(=S)NCC(C)C | -18.5% (inactive) |
| CCN1CCN(c2ccc(S(=O)(=O)N3CCCCC3)cc2NC(=O)c2cccc(NC(C)=O)c2)CC1 | 0.05% (inactive) |
| Cc1ccc(NS(=O)(=O)c2ccc(C)c(NC(=O)COc3ccc4ccccc4c3)c2)c(C)c1 | 30.6% (inactive) |
| O=C(CNC(=O)c1cccnc1)N/N=C/c1cccnc1 | -1.7% (inactive) |
| O=C(COc1cccc2ccccc12)Nc1cc(S(=O)(=O)N2CCOCC2)ccc1N1CCOCC1 | 2.7% (inactive) |
| O=C(COC(=O)/C=C/c1ccc(OC(F)F)cc1)NC1CCCCC1 | -1.87% (inactive) |
| O=C(Cc1nc2ccccc2[nH]c1=O)c1ccc(Cl)cc1 | 0.565% (inactive) |
| O=C(NC1CCN(Cc2ccccc2)CC1)c1cc(Br)c(Br)[nH]1 | 70.3% (active) |
| O=C(CCN1CCN(C/C=C/c2ccccc2)CC1)Nc1cccc(F)c1 | 58.2% (active) |
| CCCc1cc(=O)[nH]c(SCC(=O)c2c(N)n(CC(C)C)c(=O)n(C)c2=O)n1 | -8.24% (inactive) |
| COc1cc(C(=O)NNC(=O)c2ccc(S(=O)(=O)N3CCCCC3)cc2)cc(OC)c1OC | -12.8% (inactive) |
| CCC(C)(C)n1nnnc1C(c1cccs1)N1CCN(c2nc3ccccc3s2)CC1 (configuration not stated) | 66.6% (active) |
| c1ccc(-c2nnc(N3CCOCC3)c3ccccc23)cc1 | -1.66% (inactive) |
| Cc1ccc(-c2cc(=O)[nH]c(NCc3ccccc3)n2)cc1 | -16.4% (inactive) |
| CN(CC(=O)Nc1cccc(F)c1)C(=O)C1CC(=O)N(CCc2ccccc2)C1 (configuration not stated) | -2.73% (inactive) |
| Cc1c(C(=O)NC(=S)NCc2cccnc2)oc2ccccc12 | 63.2% (active) |
| COc1ccc(F)cc1S(=O)(=O)NCC(c1ccc2c(c1)OCO2)N1CCN(C)CC1 (configuration not stated) | -3.53% (inactive) |
| CC(C)CC(O)C1CCN(C(=O)CCc2nnc(-c3ccc4c(c3)OCO4)o2)CC1 (configuration not stated) | 3.35% (inactive) |
| O=C(/C=C/c1ccc(Cl)c([N+](=O)[O-])c1)c1cccnc1 | 34% (inactive) |
| COc1cccc(C(=O)NCCS(=O)(=O)NCC2CCCO2)c1 (configuration not stated) | -7.57% (inactive) |
| CCOc1ccc(S(=O)(=O)N2CCC(C(=O)OCc3ccc(OC)cc3)CC2)cc1 | -1.31% (inactive) |
| Cc1ccc(C(=O)NC(=S)NCc2cccnc2)cc1 | 14.1% (inactive) |
| O=S(=O)(ON(c1ccccc1)S(=O)(=O)c1ccccc1)c1ccccc1 | -3.86% (inactive) |
| CCNS(=O)(=O)c1ccc(NC(=O)Nc2cccc(OC)c2)cc1 | -9.54% (inactive) |
| CC(OC(=O)c1ccc(-n2cnnn2)cc1)C(=O)NCc1ccccc1 (configuration not stated) | -10.5% (inactive) |

| Structure (SMILES) | inhibition |
| --- | --- |
| S=C(Nc1ccc(Br)cc1Cl)NC1CCN(Cc2ccccc2)CC1 | 60.4% (active) |
| O=C(Nc1ccc(OC(F)(F)F)cc1)c1ccc2c(c1)no[n+]2[O-] | 34.6% (inactive) |
| Cc1nc2ccccc2n1CC(=O)N/N=C/c1cccnc1 | -15.1% (inactive) |
| Cc1ccc(S(=O)(=O)NCCC(=O)NC2CCN(Cc3ccccc3)CC2)cc1 | 38% (inactive) |
| c1ccc(COc2ccccc2CNCc2cccnc2)cc1 | 69.7% (active) |
| COc1ccc(C(=O)N(CCN2CCOCC2)CC(=O)NC2CCCC2)cc1OC | -3.29% (inactive) |
| CC(OC(=O)c1ccc(S(=O)(=O)N2CCOCC2)cc1)c1ccccc1 (configuration not stated) | 1.58% (inactive) |
| Cc1ccc(C(=O)c2c(NC(=O)c3ccncc3)sc3c2CCCC3)cc1 | 57.9% (active) |
| O=C(c1ccncc1)N1CCN(S(=O)(=O)c2cccc([N+](=O)[O-])c2)CC1 | 25.7% (inactive) |
| CCOC(=O)c1cnc(-c2ccccc2)nc1Oc1ccc(C)cc1 | 7.98% (inactive) |
| CSCCC(NC(=O)c1ccco1)C(=O)Nc1cc(C)ccn1 (configuration not stated) | -2.39% (inactive) |
| COc1ccc(-c2cc(C(=O)N/N=C/c3cccnc3)c3ccccc3n2)c(OC)c1 | -3.19% (inactive) |
| Cc1ccccc1N1CCN(CCCOc2ccc3c(C)cc(=O)oc3c2)CC1 | 60% (active) |
| COc1ccc(CCNC(=O)CN2C(=O)COc3ccc(S(=O)(=O)N4CCCC4)cc32)cc1OC | -4.6% (inactive) |
| COc1ccc(C(=O)CN2C(=O)NC3(CCc4ccccc43)C2=O)c(OC)c1 (configuration not stated) | 1.63% (inactive) |
| Cc1onc(-c2ccccc2Cl)c1C(=O)N(Cc1ccc(N(C)C)cc1)C(C)C | 37.7% (inactive) |
| O=C(CCNC(=O)c1ccc(Br)cc1)Nc1cccc(S(=O)(=O)N2CCCCC2)c1 | 3.39% (inactive) |
| CNC(=S)N/N=C/c1ccc(N2CCOCC2)s1 | 57.6% (active) |
| N=c1c2c(-c3ccccc3)c(-c3ccccc3)n(Cc3ccccc3)c2ncn1CCCO | 70.5% (active) |
| O=C(CN1CCN(S(=O)(=O)c2ccc(F)cc2)CC1)Nc1ccccc1F | 4.08% (inactive) |
| COc1ccc2c(CC(=O)OCC(=O)Nc3ccccc3[N+](=O)[O-])coc2c1 | 16.9% (inactive) |
| Cc1ccc(OCCC(=O)OCC(=O)N2c3ccccc3NC(=O)C2(C)C)cc1 | -1.24% (inactive) |
| COc1ccc(NS(=O)(=O)c2cc(NC(=O)/C=C/c3cc(OC)c(OC)c(OC)c3)ccc2N2CCCCC2)cc1 | 54.8% (active) |
| Cn1ccc(=Nc2ccc(NC(=O)c3ccc(N=c4ccn(C)c5ccc([N+](=O)[O-])cc45)cc3)cc2)cc1 | 33.3% (inactive) |
| Cc1cccc(C(=O)OC(C)CN2CCCC2)c1 (configuration not stated) | -8.01% (inactive) |

| Structure (SMILES) | inhibition |
| --- | --- |
| Cc1cc(C)c(-c2c(O)c3ccccc3n(C)c2=O)c(C)c1 | -3.11% (inactive) |
| CCC(C)N(C(=O)Cn1nc(C)c([N+](=O)[O-])c1C)C1CCS(=O)(=O)C1 (configuration not stated) | -2.7% (inactive) |
| COc1ccc(CCNC(=O)c2cc3sccc3n2C)cc1OC | -11.3% (inactive) |
| COc1ccc(N(CC(=O)N2CCOCC2)S(=O)(=O)c2ccccc2)cc1Cl | -3.61% (inactive) |
| CCCNC(=O)CCc1c(C)nc2c(c(C)nn2-c2ccc(C)cc2)c1C | 63.7% (active) |
| Cc1nc(NC(=O)c2cccc(Cl)c2)sc1-c1csc(Nc2cccc(Cl)c2)n1 | -1.87% (inactive) |
| O=C(NCCCN1CCOCC1)c1ccc([N+](=O)[O-])cc1[N+](=O)[O-] | 64.7% (active) |
| CC(C)c1ccccc1OCC(O)CN(CC(O)COc1cccc2ccccc12)C(C)C (configuration not stated) | 57.2% (active) |
| CCN(CC)CCn1c2c(c(SCC(=O)Nc3ccc(C(C)C)cc3)nc1=O)CCC2 | 9.44% (inactive) |
| CCOC(=O)CC1C(=O)NCCN1c1nc2c(C)cccn2c(=O)c1/C=C1\SC(=S)N(C(C)CC)C1=O (configuration not stated) | 25.7% (inactive) |
| CN(C)CCCN(C(=O)c1ccc(S(=O)(=O)N2CCCc3ccccc32)cc1)c1nc2ccc(F)cc2s1 | 22.9% (inactive) |
| O=C(CCC(=O)c1cccs1)Nc1nc2ccccc2s1 | -3.43% (inactive) |
| CCN(CC(=O)NCc1cccs1)S(=O)(=O)c1ccc(NC(C)=O)cc1 | -2.26% (inactive) |
| CN(C)CCOCCOc1ccc(Cl)c2ccccc12 | 33.2% (inactive) |
| CCS(=O)(=O)c1ccc(C(=O)NC)c(Cl)c1Cl | -1.91% (inactive) |
| COc1ccc(CNS(=O)(=O)c2cc3c4c(c2)CCN4C(=O)CC3)cc1 | -11.2% (inactive) |
| Cc1cc(C)c(S(=O)(=O)N2CCCC2CNC(=O)c2ccc3c(c2)OCO3)c(C)c1 (configuration not stated) | -2.11% (inactive) |
| O=C(/C(=C/c1cccc(Cl)c1)c1nc2ccccc2[nH]1)c1ccccc1 | 68.4% (active) |
| COc1ccc(C)cc1S(=O)(=O)Nc1cccc(Cl)c1Cl | 8.72% (inactive) |
| O=C(CSc1nnnn1-c1ccc(O)cc1)N1N=C(c2ccc3ccccc3c2)CC1c1ccccc1 (configuration not stated) | 71.2% (active) |
| CCn1nc(C)c(NC(=O)/C=C/c2ccc(OC)c(COc3ccc(Br)cc3)c2)c1C | 68.5% (active) |
| O=C(CSc1n[nH]c(=O)n1-c1ccccc1)Nc1ccccc1C(F)(F)F | -3.4% (inactive) |
| NC(=S)Nc1c(Cl)cccc1Cl | -4.22% (inactive) |
| CCN(CC)CCN(C(=O)c1cc(Cl)sc1Cl)c1nc2cc3c(cc2s1)OCO3 | 33.9% (inactive) |
| O=C(COC(=O)c1ncc(Cl)c(Cl)c1Cl)NCc1cccs1 | -17.6% (inactive) |

| Structure (SMILES) | inhibition |
| --- | --- |
| CCc1noc(C)c1C(=O)NNC(=O)c1ccc(F)cc1 | -6.32% (inactive) |
| CSc1cccc(NC(=S)N(Cc2ccccc2)Cc2ccccn2)c1 | 2.49% (inactive) |
| O=C(CN1CCN(C/C=C/c2ccccc2)CC1)Nc1ccc(F)cc1F | 32.3% (inactive) |
| COc1ccc(-c2nc3c(s2)CCc2onc(-c4ccc(Br)cc4)c2-3)cc1 | -2.05% (inactive) |
| Cc1cc(C(=O)N/N=C/c2ccc(N3CCOCC3)cc2)c(C)o1 | 0.447% (inactive) |
| COc1ccccc1NC(=O)C(C)OC(=O)c1ccc(-n2cnnn2)cc1 (configuration not stated) | -5.21% (inactive) |
| OCCCNc1nc(-c2ccccc2)c2cc(Cl)ccc2n1 | 18.3% (inactive) |
| COc1c(C(=O)N2CCCC2)ccc2ccccc12 | -11.3% (inactive) |
| Cc1nc2nc(CSc3nc4ccccc4s3)cc(=O)n2[nH]1 | -6.18% (inactive) |
| O=C(NN1CCOCC1)c1cccc(F)c1 | -3.38% (inactive) |
| CC(C)COC(=O)c1ccc(NC(=O)C2C3C=CC(C3)C2C(=O)O)cc1 (configuration not stated) | 1.59% (inactive) |
| Cc1cccc([C@@H]2[C@@H]3C(=O)N(Cc4ccccc4)C(=O)[C@@H]3[C@]3(Cc4ccc(Cl)cc4)C(=O)N(c4cccc(Cl)c4)C(=O)N23)c1 | -3.42% (inactive) |
| COc1ccc(NS(=O)(=O)c2ccc(N3CCN(CCO)CC3)c([N+](=O)[O-])c2)cc1 | -24.8% (inactive) |
| CC(C)(C)n1cnnc1Sc1ccc([N+](=O)[O-])cn1 | -5.35% (inactive) |
| COc1ccc(C[C@H]2CN3C(=NC[C@H]3C)N2CCNC(=O)CCC2CCCCC2)cc1 | -4.54% (inactive) |
| Cc1nnc(N/N=C/c2ccccn2)[nH]c1=O | 60.9% (active) |
| Cc1ccc(-c2noc(CSc3nnc(-c4ccncc4)n3-c3ccc(F)cc3)n2)cc1 | 9.52% (inactive) |
| Cc1ccc(C(=O)NNC(=O)c2ccncc2)cc1S(=O)(=O)N1CCCCC1 | -3.57% (inactive) |
| Cc1cccnc1NC(=O)c1cccc(S(=O)(=O)N2CCN(c3ccc(F)cc3)CC2)c1 | 13.5% (inactive) |
| COc1ccc(NC(=O)CN(C)C(=O)/C=C/c2cn(Cc3ccccc3)nc2-c2cccnc2)cc1 | 4% (inactive) |
| O=C(CSc1ncn[nH]1)N/N=C/c1ccc(F)cc1 | -12.6% (inactive) |
| c1ccc(Nc2nc(-c3ccncc3)cs2)nc1 | 64% (active) |
